Test results published in ChEMBL document CHEMBL2375313, “Synthesis, in vitro antitumor evaluation and DNA-binding study of novel tetrahydroquinolines and some derived tricyclic and tetracyclic ring systems” (Eur J Med Chem, 2013).
Active and inactive are the calls of the source. The rule behind the calls is not given here.

Experiments:
[1] = Displacement of methyl green from DNA (unknown origin) after 24 hrs
Outline: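 DNA-methyl green complex was stirred in 0.05 M Tris-HCl pH 7.5 with 7.5 mmol MgSO4 at 37 °C for 24 h. Compound was dried down from EtOH in tubes and the DNA-methyl green solution added. A630 was read initially and after 24 h dark incubation at room temperature, corrected and normalized to untreated complex. IC50 is the concentration giving a 50% absorbance decrease; mean ± SD, n = 6.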

[2] = Binding affinity to DNA (unknown origin) at 5 mg/mL by RP-TLC plate analysis
Outline: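 Reversed-phase C18 TLC plates pre-developed in methanol/water 8:2. Compound spotted at origin (5 mg/mL in methanol), then DNA (1 mg/mL in water/methanol 8:2) applied at the same spot. Plates developed in the same eluent; DNA located by anisaldehyde spray (blue). Ethidium bromide as positive control.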

HOP-92 = test: Cytotoxicity against human HOP92 cells assessed as growth inhibition at 10 uM after 48 hrs by sulphorhodamine B assay; format: functional; conditions: HOP-92, 48 h, read-out: GI
Outline: (§1)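 NCI-60 one-dose screen per the NCI Drug Evaluation Branch protocol. Cells given a single 10 µM concentration with 48 h continuous exposure. Growth estimated by sulphorhodamine B protein assay. Result expressed as percentage growth inhibition relative to untreated growth.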

NCI-H23 = test: Cytotoxicity against human NCI-H23 cells assessed as growth inhibition at 10 uM after 48 hrs by sulphorhodamine B assay; format: functional; conditions: NCI-H23, 48 h, read-out: GI; outline: as §1
[3] = Cytotoxicity against human EKVX cells assessed as growth inhibition at 10 uM after 48 hrs by sulphorhodamine B assay; format: functional; conditions: read-out: GI; outline: as §1
A549 = test: Cytotoxicity against human A549 cells assessed as growth inhibition at 10 uM after 48 hrs by sulphorhodamine B assay; format: functional; conditions: A549, 48 h, read-out: GI; outline: as §1
NCI/ADR-RES = test: Cytotoxicity against human NCI/ADR-RES cells assessed as growth inhibition at 10 uM after 48 hrs by sulphorhodamine B assay; format: functional; conditions: read-out: GI; outline: as §1
SNB-75 = test: Cytotoxicity against human SNB75 cells assessed as growth inhibition at 10 uM after 48 hrs by sulphorhodamine B assay; format: functional; conditions: SNB-75, 48 h, read-out: GI; outline: as §1
U-251 = test: Cytotoxicity against human U251 cells assessed as growth inhibition at 10 uM after 48 hrs by sulphorhodamine B assay; format: functional; conditions: U-251, 48 h, read-out: GI; outline: as §1
SNB-19 = test: Cytotoxicity against human SNB19 cells assessed as growth inhibition at 10 uM after 48 hrs by sulphorhodamine B assay; format: functional; conditions: SNB-19, 48 h, read-out: GI; outline: as §1
SF-295 = test: Cytotoxicity against human SF295 cells assessed as growth inhibition at 10 uM after 48 hrs by sulphorhodamine B assay; format: functional; conditions: SF-295, 48 h, read-out: GI; outline: as §1
DU-145 = test: Cytotoxicity against human DU145 cells assessed as growth inhibition at 10 uM after 48 hrs by sulphorhodamine B assay; format: functional; conditions: DU-145, 48 h, read-out: GI; outline: as §1
SF-268 = test: Cytotoxicity against human SF268 cells assessed as growth inhibition at 10 uM after 48 hrs by sulphorhodamine B assay; format: functional; conditions: SF-268, 48 h, read-out: GI; outline: as §1
PC-3 = test: Cytotoxicity against human PC3 cells assessed as growth inhibition at 10 uM after 48 hrs by sulphorhodamine B assay; format: functional; conditions: PC-3, 48 h, read-out: GI; outline: as §1
UACC-62 = test: Cytotoxicity against human UACC62 cells assessed as growth inhibition at 10 uM after 48 hrs by sulphorhodamine B assay; format: functional; conditions: UACC-62, 48 h, read-out: GI; outline: as §1
SK-MEL-2 = test: Cytotoxicity against human SK-MEL-2 cells assessed as growth inhibition at 10 uM after 48 hrs by sulphorhodamine B assay; format: functional; conditions: SK-MEL-2, 48 h, read-out: GI; outline: as §1
SK-MEL-5 = test: Cytotoxicity against human SK-MEL-5 cells assessed as growth inhibition at 10 uM after 48 hrs by sulphorhodamine B assay; format: functional; conditions: SK-MEL-5, 48 h, read-out: GI; outline: as §1
M14 = test: Cytotoxicity against human M14 cells assessed as growth inhibition at 10 uM after 48 hrs by sulphorhodamine B assay; format: functional; conditions: M14, 48 h, read-out: GI; outline: as §1
LOX IMVI = test: Cytotoxicity against human LOXIMVI cells assessed as growth inhibition at 10 uM after 48 hrs by sulphorhodamine B assay; format: functional; conditions: read-out: GI; outline: as §1
UO-31 = test: Cytotoxicity against human UO31 cells assessed as growth inhibition at 10 uM after 48 hrs by sulphorhodamine B assay; format: functional; conditions: UO-31, 48 h, read-out: GI; outline: as §1
CAKI-1 = test: Cytotoxicity against human Caki1 cells assessed as growth inhibition at 10 uM after 48 hrs by sulphorhodamine B assay; format: functional; conditions: CAKI-1, 48 h, read-out: GI; outline: as §1
RXF 393 = test: Cytotoxicity against human RXF393 cells assessed as growth inhibition at 10 uM after 48 hrs by sulphorhodamine B assay; format: functional; conditions: RXF 393, 48 h, read-out: GI; outline: as §1
ACHN = test: Cytotoxicity against human ACHN cells assessed as growth inhibition at 10 uM after 48 hrs by sulphorhodamine B assay; format: functional; conditions: read-out: GI; outline: as §1
SR = test: Cytotoxicity against human SR cells assessed as growth inhibition at 10 uM after 48 hrs by sulphorhodamine B assay; format: functional; conditions: read-out: GI; outline: as §1
A498 = test: Cytotoxicity against human A498 cells assessed as growth inhibition at 10 uM after 48 hrs by sulphorhodamine B assay; format: functional; conditions: A498, 48 h, read-out: GI; outline: as §1
RPMI-8226 = test: Cytotoxicity against human RPMI8226 cells assessed as growth inhibition at 10 uM after 48 hrs by sulphorhodamine B assay; format: functional; conditions: RPMI-8226, 48 h, read-out: GI; outline: as §1
MOLT-4 = test: Cytotoxicity against human MOLT4 cells assessed as growth inhibition at 10 uM after 48 hrs by sulphorhodamine B assay; format: functional; conditions: MOLT-4, 48 h, read-out: GI; outline: as §1
K562 = test: Cytotoxicity against human K562 cells assessed as growth inhibition at 10 uM after 48 hrs by sulphorhodamine B assay; format: functional; conditions: K562, 48 h, read-out: GI; outline: as §1
HL-60(TB) = test: Cytotoxicity against human HL-60(TB) cells assessed as growth inhibition at 10 uM after 48 hrs by sulphorhodamine B assay; format: functional; conditions: HL-60, 48 h, read-out: GI
Outline: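 NCI-60 one-dose primary screen run to the Drug Evaluation Branch protocol. Cells are exposed to a single 10 µM concentration for 48 h continuously, and growth is read by SRB protein assay. Data are reported as percent growth of treated cells, expressed as % growth inhibition.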

SK-OV-3 = test: Cytotoxicity against human SKOV3 cells assessed as growth inhibition at 10 uM after 48 hrs by sulphorhodamine B assay; format: functional; conditions: SK-OV-3, 48 h, read-out: GI; outline: as §1
CCRF-CEM = test: Cytotoxicity against human CCRF-CEM cells assessed as growth inhibition at 10 uM after 48 hrs by sulphorhodamine B assay; format: functional; conditions: read-out: GI; outline: as §1
OVCAR-5 = test: Cytotoxicity against human OVCAR5 cells assessed as growth inhibition at 10 uM after 48 hrs by sulphorhodamine B assay; format: functional; conditions: OVCAR-5, 48 h, read-out: GI; outline: as §1
OVCAR-4 = test: Cytotoxicity against human OVCAR4 cells assessed as growth inhibition at 10 uM after 48 hrs by sulphorhodamine B assay; format: functional; conditions: OVCAR-4, 48 h, read-out: GI; outline: as §1
IGROV-1 = test: Cytotoxicity against human IGROV1 cells assessed as growth inhibition at 10 uM after 48 hrs by sulphorhodamine B assay; format: functional; conditions: IGROV-1, 48 h, read-out: GI; outline: as §1
T47D = test: Cytotoxicity against human T47D cells assessed as growth inhibition at 10 uM after 48 hrs by sulphorhodamine B assay; format: functional; conditions: read-out: GI; outline: as §1
Hs-578T = test: Cytotoxicity against human Hs578T cells assessed as growth inhibition at 10 uM after 48 hrs by sulphorhodamine B assay; format: functional; conditions: read-out: GI; outline: as §1
NCI-H522 = test: Cytotoxicity against human NCI-H522 cells assessed as growth inhibition at 10 uM after 48 hrs by sulphorhodamine B assay; format: functional; conditions: NCI-H522, 48 h, read-out: GI; outline: as §1
HT-29 = test: Cytotoxicity against human HT-29 cells assessed as growth inhibition at 10 uM after 48 hrs by sulphorhodamine B assay; format: functional; conditions: HT-29, 48 h, read-out: GI; outline: as §1
MCF7 = test: Cytotoxicity against human MCF7 cells assessed as growth inhibition at 10 uM after 48 hrs by sulphorhodamine B assay; format: functional; conditions: MCF7, 48 h, read-out: GI; outline: as §1
MDA-MB-435 = test: Cytotoxicity against human MDA-MB-435 cells assessed as growth inhibition at 10 uM after 48 hrs by sulphorhodamine B assay; format: functional; conditions: MDA-MB-435, 48 h, read-out: GI; outline: as §1
HCT-15 = test: Cytotoxicity against human HCT15 cells assessed as growth inhibition at 10 uM after 48 hrs by sulphorhodamine B assay; format: functional; conditions: HCT-15, 48 h, read-out: GI; outline: as §1
MDA-MB-468 = test: Cytotoxicity against human MDA-MB-468 cells assessed as growth inhibition at 10 uM after 48 hrs by sulphorhodamine B assay; format: functional; conditions: MDA-MB-468, 48 h, read-out: GI; outline: as §1
HCT-116 = test: Cytotoxicity against human HCT116 cells assessed as growth inhibition at 10 uM after 48 hrs by sulphorhodamine B assay; format: functional; conditions: HCT-116, 48 h, read-out: GI; outline: as §1

CC[n+]1c(-c2ccccc2)c2cc(N)ccc2c2ccc(N)cc21.[Br-] [HOMIDIUM BROMIDE]
IC50 [1]: 4 ng/mL
Activity [2]: Active

CC1CCCc2c1nc(NC(=S)NC(=O)c1ccccc1)c(C#N)c2-c1ccc(Cl)cc1 (stereo not drawn)
inhibition of growth at 10 µM (HOP-92): 38.2%
inhibition of growth at 10 µM (NCI-H23): 10%
inhibition of growth at 10 µM [3]: 16.7%
inhibition of growth at 10 µM (A549): 16%
inhibition of growth at 10 µM (NCI/ADR-RES): < 10%
inhibition of growth at 10 µM (SNB-75): 15.7%
inhibition of growth at 10 µM (U-251): 20%
inhibition of growth at 10 µM (SNB-19): 14.1%
inhibition of growth at 10 µM (SF-295): 17.2%
inhibition of growth at 10 µM (DU-145): < 10%
inhibition of growth at 10 µM (SF-268): < 10%
inhibition of growth at 10 µM (PC-3): 20.3%
inhibition of growth at 10 µM (UACC-62): 25.3%
inhibition of growth at 10 µM (SK-MEL-2): 10.3%
inhibition of growth at 10 µM (SK-MEL-5): 17.7%
inhibition of growth at 10 µM (M14): < 10%
inhibition of growth at 10 µM (LOX IMVI): 11.1%
inhibition of growth at 10 µM (UO-31): 33.2%
inhibition of growth at 10 µM (CAKI-1): 22.5%
inhibition of growth at 10 µM (RXF 393): < 10%
inhibition of growth at 10 µM (ACHN): 14%
inhibition of growth at 10 µM (SR): < 10%
inhibition of growth at 10 µM (A498): 39%
inhibition of growth at 10 µM (RPMI-8226): 55%
inhibition of growth at 10 µM (MOLT-4): 31%
inhibition of growth at 10 µM (K562): 36.3%
inhibition of growth at 10 µM (HL-60(TB)): 30%
inhibition of growth at 10 µM (SK-OV-3): 20%
inhibition of growth at 10 µM (CCRF-CEM): 27.6%
inhibition of growth at 10 µM (OVCAR-5): < 10%
inhibition of growth at 10 µM (OVCAR-4): 21.4%
inhibition of growth at 10 µM (IGROV-1): 32%
inhibition of growth at 10 µM (T47D): 38.8%
inhibition of growth at 10 µM (Hs-578T): 13.8%
inhibition of growth at 10 µM (NCI-H522): 27.5%
inhibition of growth at 10 µM (HT-29): < 10%
inhibition of growth at 10 µM (MCF7): 12.1%
inhibition of growth at 10 µM (MDA-MB-435): < 10%
inhibition of growth at 10 µM (HCT-15): 11.6%
inhibition of growth at 10 µM (MDA-MB-468): 14.5%
inhibition of growth at 10 µM (HCT-116): 20%
